ChEMBL document CHEMBL3124852, “Synthesis and evaluation of (-)-Massoialactone and analogues as potential anticancer and anti-inflammatory agents” (Eur J Med Chem, 2014)
≈ marks a conversion by molar mass, not a printed value.

What was measured:
[1] = Cytotoxicity against LPS-stimulated Balb/c mouse peritoneal macrophages assessed as cell viability at 12.5 ug/ml after 24 hrs by MTT assay relative to control; type: cell-based, Peritoneal macrophage cell; details: read-out: Activity
Procedure, shortened: (§1)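 Adherent thioglycollate-elicited Balb/c peritoneal macrophages exposed 24 h to compound (3.1–25.0 µg/mL) and/or LPS (1 µg/mL), then MTT (5 mg/mL stock) added for 4 h; formazan dissolved in DMSO, absorbance 550 nm. Cell death % = (1 − A_test/A_control) × 100. Quadruplicate wells, three independent experiments; mean ± SD.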

[2] = test system: MCF7; experiment: Cytotoxicity against human MCF7 cells after 72 hrs by MTT assay; type: functional, cell-based; details: MCF7, 72 h
[3] = Cytotoxicity against LPS-stimulated Balb/c mouse peritoneal macrophages assessed as cell viability after 24 hrs by MTT assay; type: cell-based; details: peritoneal macrophage cell; procedure, shortened: as §1
[4] = Cytotoxicity against LPS-stimulated Balb/c mouse peritoneal macrophages assessed as cell viability at 3.1 ug/ml after 24 hrs by MTT assay relative to control; type: cell-based, Peritoneal macrophage cell; details: read-out: Activity; procedure, shortened: as §1
[5] = test system: K562; experiment: Cytotoxicity against human K562 cells after 72 hrs by MTT assay; type: functional, cell-based; details: K562, 72 h
Procedure, shortened: (§2)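 Tumour cells plated at 10⁵ cells/mL (adherent) or 3 × 10⁵ cells/mL (leukaemias) in medium with fetal bovine serum, 2 mM glutamine, penicillin/streptomycin, 37 °C, 5% CO₂. Compounds ([…], 0.1% DMSO) added for 72 h; MTT (5 mg/mL stock) added at 69 h, formazan dissolved in DMSO after 3 h, read at 595 nm. IC50 with 95% CI from nonlinear regression, two experiments.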

[6] = test system: HL-60; experiment: Cytotoxicity against human HL60 cells after 72 hrs by MTT assay; type: functional, cell-based; details: HL-60, 72 h; procedure, shortened: as §2
[7] = Cytotoxicity against LPS-stimulated Balb/c mouse peritoneal macrophages assessed as cell viability at 25 ug/ml after 24 hrs by MTT assay relative to control; type: cell-based, Peritoneal macrophage cell; details: read-out: Activity; procedure, shortened: as §1
[8] = test system: NCI-H292; experiment: Cytotoxicity against human NCI-H292 cells after 72 hrs by MTT assay; type: functional, cell-based; details: NCI-H292, 72 h; procedure, shortened: as §2
[9] = Cytotoxicity against LPS-stimulated Balb/c mouse peritoneal macrophages assessed as cell viability at 6.2 ug/ml after 24 hrs by MTT assay relative to control; type: cell-based, Peritoneal macrophage cell; details: read-out: Activity; procedure, shortened: as §1
[10] = test system: HT-29; experiment: Cytotoxicity against human HT-29 cells after 72 hrs by MTT assay; type: functional, cell-based; details: HT-29, 72 h; procedure, shortened: as §2
[11] = Antiinflammatory activity in Balb/c mouse peritoneal macrophages assessed as reduction in LPS-induced nitric oxide production at 3.1 ug/ml after 24 hrs by Griess method relative to control; type: functional, Peritoneal macrophage cell
Procedure, shortened: (§3)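 Thioglycollate-elicited (2.5 mL 3%, i.p., 72 h) peritoneal cells from Balb/c mice, viability checked by trypan blue, cultured at 5 × 10⁶ cells/mL in RPMI-1640 + 10% FBS; non-adherent cells removed after 2 h at 37 °C, 5% CO₂. Adherent macrophages treated with compound plus LPS (1 µg/mL) 24 h; supernatant collected. Mean ± SD of three independent experiments; ANOVA with Newman-Keuls versus medium-only cells.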

[12] = Antiinflammatory activity in Balb/c mouse peritoneal macrophages assessed as reduction in LPS-induced TNF-alpha production at 3.1 ug/ml after 24 hrs by ELISA relative to control; type: functional, Peritoneal macrophage cell; procedure, shortened: as §3

Compound | viability at 24 h, 12.5 ug/ml [1] [%] | IC50 [2] [µg/mL] | Activity [3] | viability at 24 h, 3.1 ug/ml [4] [%] | IC50 [5] [µg/mL] | IC50 [6] [µg/mL] | viability at 24 h, 25 ug/ml [7] [%] | IC50 [8] [µg/mL] | viability at 24 h, 6.2 ug/ml [9] [%] | IC50 [10] [µg/mL] | Activity [11] [µM] | Activity [12] [pg/mL]
O=C1C=CCC(c2ccccc2)O1 (configuration not stated) | 1 | 22.9 (≈ 131 µM) | Dose-dependent effect | 34.5 | 8.9 (≈ 51.1 µM) | 13.2 (≈ 75.8 µM) | 7.4 | 9.1 (≈ 52.2 µM) | 30.9 | 10.9 (≈ 62.6 µM) |  | 
O=C1C=CCC(COc2ccccc2)O1 (configuration not stated) | 0 | 22.5 (≈ 110 µM) | Dose-dependent effect | 93 | 2.9 (≈ 14.2 µM) | 5.4 (≈ 26.4 µM) | 0 | 0.8 (≈ 3.92 µM) | 47.3 | 4.4 (≈ 21.5 µM) | 5.2 | 112.4
C=CCCC1CC=CC(=O)O1 (configuration not stated) | 19.7 | > 100 | Dose-dependent effect | 57 |  |  | 2.5 | > 100 | 45.4 | > 100 |  | 
C=CCOCC1CC=CC(=O)O1 (configuration not stated) | 51.1 | 44.6 (≈ 265 µM) | Dose-dependent effect | 100 | 50 (≈ 297 µM) | 25.5 (≈ 152 µM) | 7.7 | 16.6 (≈ 98.7 µM) | 77.2 | 18.4 (≈ 109 µM) | 2.7 | 210
CCCCC[C@@H]1CC=CC(=O)O1 |  | 60 (≈ 357 µM) |  |  | 20.2 (≈ 120 µM) | 16 (≈ 95.1 µM) |  | 11.3 (≈ 67.2 µM) |  | 22.6 (≈ 134 µM) |  | 
CCC1CC=CC(=O)O1 (configuration not stated) |  | > 100 |  |  |  |  |  | > 100 |  | > 100 |  | 
COc1cccc2c1C(=O)c1c(O)c3c(c(O)c1C2=O)C[C@@](O)(C(=O)CO)C[C@@H]3O[C@H]1C[C@H](N)[C@H](O)[C@H](C)O1 [DOXORUBICIN] |  |  |  |  | 0.26 (≈ 0.478 µM) |  |  | 0.02 (≈ 0.0368 µM) |  |  |  | 
